For data set [1], the system named is Bone. As to the kind of experiment: Antiosteoporotic activity in Sprague-Dawley rat [45Ca] pre-labeled bone assessed as inhibition of PTH-induced bone resorption after 96 hrs.
The subject of data set [2] is Bone marrow cell. As to the kind of experiment: Osteoclastogenesis activity in BALB/c mouse bone marrow cells assessed as inhibition of MCSF-induced RANK gene expression at 1 uM after 7 days by RT-PCR analysis. It is filed as functional, cell-based. An outline of the steps: (§1)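 Bone marrow from long bones of 4–6-week-old Balb/c mice, plated overnight in α-MEM with 10% FBS and M-CSF. Nonadherent cells then cultured with RANKL 50 ng/ml and M-CSF 10 ng/ml plus test agent 1 µM, medium changed every 2 d for 7 d. TRAP and RANK mRNA measured by qPCR after Trizol RNA extraction, expressed as fold change over vehicle.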

Data set [3] deals with Bone marrow cell. As to the kind of experiment: Osteoclastogenesis activity in BALB/c mouse bone marrow cells assessed as inhibition of RANK-induced TRAP gene expression at 1 uM after 7 days by RT-PCR analysis. In kind it is functional, cell-based. The essentials:
as §1

The species entered for data set [4] is Rattus norvegicus. As to the kind of experiment: Displacement of [3H]-estradiol from estrogen receptor in rat uteri after 18 hrs by scintillation counting relative to 17beta-estradiol. The essentials:
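Cytosol from uteri of immature 20–21-day-old rats, in TEA buffer pH 7.4 (10 mM Tris, 1.5 mM EDTA, 0.02% azide). Incubated in triplicate with fixed 3H-estradiol ± competitor (DMF ≤5% final) for 18 h at 4 °C. Free ligand removed with dextran-coated charcoal (15 min, 800g 10 min), then supernatant counted. RBA taken at 50% inhibition from the bound-versus-log concentration plot.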
A general note: Displacement assays read how much labelled ligand stays bound in the presence of the test substance.

Data set [5] concerns Bone marrow cell. As to the kind of experiment: Osteoclastogenesis activity in BALB/c mouse bone marrow cells assessed as inhibition of MCSF-induced TRAP gene expression at 1 uM after 7 days by RT-PCR analysis. It is filed as functional, cell-based. The essentials:
as §1

For data set [6], the system named is Bone marrow cell. Put plainly: Osteoclastogenesis activity in BALB/c mouse bone marrow cells assessed as inhibition of RANK-induced RANK gene expression at 1 uM after 7 days by RT-PCR analysis. In kind it is functional, cell-based. The essentials:
as §1

Data set [7] deals with Rattus norvegicus. As to the kind of experiment: Antiimplantation activity in Sprague-Dawley albino rat at 20 mg/kg, po after 10 days. In kind it is functional. An outline of the steps: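 Sperm-positive adult Sprague-Dawley females (180–220 g) mated with proven-fertile males. Compounds given orally as a gum acacia suspension on days 1–5 post-coitum, 5–7 animals per group. Vehicle-only group served as control.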

In data set [8] the test system is Ishikawa. As to the kind of experiment: Antiproliferative activity against human Ishikawa cells expressing estrogen receptor after 48 hrs by MTT assay. In kind it is functional, cell-based. The essentials: (§2)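 Cells seeded at 1×10^4/well in DMEM with 10% FBS for 24 h at 37 °C, then exposed to compounds for 48 h. MTT (5 mg/mL) added for 4 h. Formazan dissolved in DMSO and absorbance read at 540 nm. Routine culture used DMEM with 10% FBS, 5% CO2, reduced to 2% FBS for growth inhibition.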
(In general: Tetrazolium dyes change colour on reduction, which living cells bring about.)

Another data set concerns MDA-MB-231. Put plainly: Antiproliferative activity against estrogen receptor-deficient human MDA-MB-231 cells […] after 48 hrs by MTT assay. In kind it is functional, cell-based. As to conditions: MDA-MB-231, 48 h. The essentials: as §2
Data set [9] has as its system Rattus norvegicus. Put plainly: Antiestrogenic activity in Sprague-Dawley rat assessed as inhibition of uterine weight gain administered as po daily once for 3 days relative to 17alpha-ethynylestradiol. In kind it is functional. An outline of the steps: (§3)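 Immature female Sprague-Dawley rats given oral dosing once daily for 3 days on days 28–30 of age. Antiestrogenic arm co-dosed ethynylestradiol 0.02 mg/kg in 10% ethanol-water. Autopsy 24 h after last dose (day 31). Uterus excised, blotted and weighed, with vaginal opening and cornification also scored. Inhibition computed as (E − T)×100/E versus ethynylestradiol alone. Estrogenic gain expressed as percent increase over vehicle control.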

Data set [10] has as its system Bone. As to the kind of experiment: Antiosteoporotic activity in Sprague-Dawley rat [45Ca] pre-labeled bone assessed as inhibition of PTH-induced bone resorption after 96 hrs relative to control.
The subject of data set [11] is Rattus norvegicus. As to the kind of experiment: Estrogenic activity in Sprague-Dawley rat assessed as increase in uterine weight administered as po daily once for 3 days relative to control. It is filed as functional. Further details: concentration or dose not given beside the values. The essentials: as §3
A further data set has as its system MCF7. Put plainly: Antiproliferative activity against human MCF7 cells expressing estrogen receptor after 48 hrs by MTT assay. It is filed as functional, cell-based. The following applies: MCF7, 48 h. An outline of the steps: as §2
Data set [12] deals with HEK293. Put plainly: Antiproliferative activity against human HEK293 cells after 48 hrs by MTT assay. It is filed as cell-based. The following applies: HEK293, 48 h. An outline of the steps:
as §2

The test system of data set [13] is HEK293. Put plainly: Antiproliferative activity against human HEK293 cells at 50 uM after 48 hrs by MTT assay. As to conditions: hek293, 48 h. It is filed as cell-based.
Data set [14] concerns Ishikawa. As to the kind of experiment: Antiproliferative activity against human Ishikawa cells expressing estrogen receptor at 50 uM after 48 hrs by MTT assay. It is filed as functional, cell-based.

Usually IC50 stands for the concentration needed to halve the response being measured.

Active and inactive are the calls of the source. The calls are words filed in the database; no cut-off is given here.

As for `COc1ccc(C(CC(=O)c2ccccc2)Sc2ccccc2)cc1` (stereo not given), the T/C in the data set with Bone [1] stood at 0.784. Further, the inhibition result with Bone marrow cell [2], in the data set on Bone marrow cell [3], in the data set on Bone marrow cell [5] and in the data set on Bone marrow cell [6] was “Active” throughout. In addition, the RBA in the data set listed under Rattus norvegicus [4] came out at 2.67%. For the same compound, in the data set on Rattus norvegicus [7], the outcome was inactive. Also, the 50% inhibitory concentration (IC50) in the data set on Ishikawa [8] was 26 µM; with MDA-MB-231, 34 µM; with MCF7, 21 µM. For the same compound, the “inhibition (INH)” value in the data set on Rattus norvegicus [9] is on record as 18%; with Bone [10], 21.6%. In addition, the Activity in the data set on Rattus norvegicus [11] was determined as 192%.

As to `O=C(CC(Sc1ccccc1)c1ccccc1)c1ccccc1` (stereo not given), the T/C in the data set on Bone [1] is reported as 0.562. Moreover, the inhibition entry in the data set with Bone marrow cell [2], in the data set with Bone marrow cell [3], in the data set on Bone marrow cell [5] and in the data set with Bone marrow cell [6] was “Active” in each case. The same compound came in with an RBA in the data set listed under Rattus norvegicus [4] of 1.25%. In addition, the outcome in the data set with Rattus norvegicus [7] was inactive. Further, the results for the 50% inhibitory concentration (IC50) with Ishikawa [8], in the data set with MDA-MB-231 and in the data set on MCF7 were 20 µM, 57 µM and 24 µM, respectively. The “inhibition (INH)” value was 16% in the data set on Rattus norvegicus [9] and 43.8% in the data set with Bone [10]. The Activity in the data set with Rattus norvegicus [11] is listed as 185%.

With `COc1ccc(C(=O)CC(Sc2ccccc2)c2ccc(OC)cc2)cc1` (stereo not given), the T/C in the data set with Bone [1] is 0.61. Besides, the inhibition entry with Bone marrow cell [2], in the data set with Bone marrow cell [3], in the data set with Bone marrow cell [5] and with Bone marrow cell [6] was “Active” throughout. In the data set filed under Rattus norvegicus [4], the RBA was 2.21%. For the same compound, the outcome with Rattus norvegicus [7] was inactive. The half-maximal inhibitory concentration (IC50) in the data set on Ishikawa [8] is 16 µM; with HEK293 [12] it was 38.2 µM; with MDA-MB-231, 31 µM; in the data set on MCF7, 17 µM. The “inhibition (INH)” value in the data set on Rattus norvegicus [9] was 16%; in the data set with Bone [10] it was 39%. Also, the Activity in the data set with Rattus norvegicus [11] amounted to 187%.

For `CN(C)CCOc1ccc(C(=O)CC(Sc2ccccc2)c2ccccc2)cc1` (stereo not given), the T/C in the data set on Bone [1] came out at 0.863. This compound gave an RBA in the data set filed under Rattus norvegicus [4] of 0.157%. Moreover, the outcome in the data set with Rattus norvegicus [7] was inactive. Further, the figures for the concentration for half-maximal inhibition (IC50) in the data set with Ishikawa [8], in the data set on MDA-MB-231 and in the data set on MCF7 were 20 µM, 27 µM and over 50 µM, respectively. Also, the “inhibition (INH)” value worked out at 12% with Rattus norvegicus [9] and 13.7% in the data set on Bone [10]. The Activity entry with HEK293 [13] is reported as “Non-toxic”; in the data set with Rattus norvegicus [11], 174%.

Regarding `CCSC(CC(=O)c1ccc(OCCN2CCCCC2)cc1)c1ccccc1` (stereo not given), the T/C in the data set with Bone [1] is 0.947. For the same compound, in the data set filed under Rattus norvegicus [4], the RBA was found to be 0.175%. Moreover, the result in the data set with Rattus norvegicus [7] was inactive. For the same compound, the half-maximal inhibitory concentration (IC50) in the data set on Ishikawa [8] came out at 28.5 µM; in the data set on MDA-MB-231, 40.2 µM; with MCF7 it was 32.8 µM. Besides, the entries for the “inhibition (INH)” value with Rattus norvegicus [9] and in the data set with Bone [10] were 7% and 5.5%, respectively. For the same compound, the values for the Activity entry in the data set with HEK293 [13] and with Rattus norvegicus [11] were “Non-toxic” and 134%, respectively.

With `Cc1ccc(SC(CC(=O)c2ccc(OCCN(C)C)cc2)c2ccccc2)cc1` (stereo not given), the T/C in the data set with Bone [1] came out at 0.845. The RBA in the data set filed under Rattus norvegicus [4] is 0.245%. Besides, the outcome in the data set with Ishikawa [14] and in the data set on Rattus norvegicus [7] was inactive. Further, the figures for the IC50 with MDA-MB-231 and in the data set with MCF7 were 28 µM and over 50 µM, respectively. The “inhibition (INH)” value was determined as 8% in the data set with Rattus norvegicus [9] and 15.5% in the data set on Bone [10]. Also, the results for the Activity result in the data set on HEK293 [13] and in the data set on Rattus norvegicus [11] were “Non-toxic” and 76%, respectively.

The values above are taken from ChEMBL document CHEMBL1817588, “Design and synthesis of 1,3-biarylsulfanyl derivatives as new anti-breast cancer agents” (Bioorg Med Chem, 2011).
